# Experimental data of several laboratories.
# Each line is one published result; the experiments were not run side by side. pIC50: −log10 of the molar value.
# Observed: ABTS scavenging
Structure (SMILES),method,measurement,value
Fc1ccc2[nH]c(-c3cccc(OCc4ccccc4)c3)nc2c1,absorbance,pIC50,5.73
CCCCOc1ccc(NC(=O)Cc2c[nH]c3ccccc23)cc1,,pIC50,5.75
Cc1cc(C(C)(C)C)c(O)c(C(C)(C)C)c1,,IC50,6.99 µg/mL
CCCCCCCCOc1ccc(NC(=O)Cc2c[nH]c3ccccc23)cc1,,pIC50,5.74
COc1ccc(-c2nc3cc([N+](=O)[O-])ccc3[nH]2)cc1OCc1ccccc1,absorbance,pIC50,5.75
O=C(Cc1c[nH]c2ccccc12)Nc1ccc(Cl)cc1,,pIC50,6.34
COc1cc(-c2oc3cc(O)cc(O)c3c(=O)c2O[C@@H]2O[C@H](CO)[C@@H](O)[C@H](O)[C@H]2O)ccc1O,absorbance,pIC50,4.82
COc1ccc(-c2nc3ccccc3[nH]2)cc1OCc1ccccc1,absorbance,pIC50,5.75
O=C1O[C@H]([C@@H](O)CO)C(O)=C1O,,IC50,1.4 µg/mL
CCOC(=O)c1cc(O)c(O)c(O)c1,absorbance,pIC50,4.75
Clc1ccc2[nH]c(-c3ccccc3OCc3ccccc3)nc2c1,absorbance,pIC50,5.75
O=C(Cc1c[nH]c2ccccc12)Nc1cccc(I)c1,,pIC50,5.94
O=C(O)c1cc(O)c(O)c(O)c1,absorbance,pIC50,5.09
CSc1cccc(NC(=O)Cc2c[nH]c3ccccc23)c1,,pIC50,5.82
O=c1c(O[C@@H]2O[C@H](CO)[C@@H](O)[C@H](O)[C@H]2O)c(-c2ccc(O)c(O)c2)oc2cc(O)cc(O)c12,absorbance,pIC50,5.19
